# Measurements reported in ChEMBL document CHEMBL1287642, “Synthesis, antiviral activity and cytotoxicity evaluation of Schiff bases of some 2-phenyl quinazoline-4(3)H-ones” (Eur J Med Chem, 2010).
# Experiments:
# [1] = Cytotoxicity against human HEL cells assessed as minimum concentration required to cause microscopically detectable alteration after 2 days; assay type: cell-based; conditions: read-out: Activity
# Human alphaherpesvirus 1 [2] = assay: Antiviral activity against Herpes simplex virus-1 KOS infected in human HEL cells assessed as protection against virus-induced cytopathogenicity after 2 days; assay type: functional, organism-based; conditions: Human alphaherpesvirus 1, KOS, 48 h
# Human alphaherpesvirus 2 = assay: Antiviral activity against Herpes simplex virus-2 G infected in human HEL cells assessed as protection against virus-induced cytopathogenicity after 2 days; assay type: functional, organism-based; conditions: Human alphaherpesvirus 2, strain G, 48 h
# [3] = tested on: Vesicular stomatitis virus; assay: Antiviral activity against Vesicular stomatitis virus infected in human HEL cells assessed as protection against virus-induced cytopathogenicity after 2 days; assay type: functional, organism-based; conditions: 48 h
# Human alphaherpesvirus 1 [4] = assay: Antiviral activity against acyclovir-resistant TK deficient Herpes simplex virus-1 KOS infected in human HEL cells assessed as protection against virus-induced cytopathogenicity after 2 days; assay type: functional, organism-based; conditions: Human alphaherpesvirus 1, KOS, 48 h
# [5] = Cytotoxicity against african green monkey Vero cells assessed as minimum concentration required to cause microscopically detectable alteration after 2 days; assay type: cell-based; conditions: chlorocebus sabaeus, read-out: Activity
# Human respirovirus 3 = assay: Antiviral activity against Para influenza-3 virus infected in african green monkey Vero cells assessed as protection against virus-induced cytopathogenicity after 2 days; assay type: functional, organism-based; conditions: Human respirovirus 3, Vero, 48 h
# [6] = tested on: Mammalian orthoreovirus 1; assay: Antiviral activity against Reovirus-1 infected in african green monkey Vero cells assessed as protection against virus-induced cytopathogenicity after 2 days; assay type: functional, organism-based; conditions: Mammalian orthoreovirus 1, Vero, 48 h
# Sindbis virus = assay: Antiviral activity against Sindbis virus infected in african green monkey Vero cells assessed as protection against virus-induced cytopathogenicity after 2 days; assay type: functional, organism-based; conditions: 48 h
# Coxsackievirus B4 [7] = assay: Antiviral activity against Coxsackie virus B4 infected in african green monkey Vero cells assessed as protection against virus-induced cytopathogenicity after 2 days; assay type: functional, organism-based; conditions: Enterovirus B, 48 h
# Punta Toro virus = assay: Antiviral activity against Punta Toro virus infected in african green monkey Vero cells assessed as protection against virus-induced cytopathogenicity after 2 days; assay type: functional, organism-based; conditions: 48 h
# [8] = Cytotoxicity against cat CRFK cells by MTS assay; assay type: cell-based, Felis catus; conditions: crfk
# How it was run: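 In uninfected CRFK cells, the 50% cytotoxic concentration was derived from cell viability measured by the colorimetric formazan-based MTS assay.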
# [9] = tested on: Feline infectious peritonitis virus; assay: Antiviral activity against Feline coronavirus FIPV infected in cat CRFK cells assessed as protection against virus-induced cytopathogenicity after 2 days by MTS assay; assay type: functional, cell-based; conditions: Alphacoronavirus 1, CRFK, 48 h
# Felid alphaherpesvirus 1 = assay: Antiviral activity against Feline herpes virus infected in cat CRFK cells assessed as protection against virus-induced cytopathogenicity after 2 days by MTS assay; assay type: functional, organism-based; conditions: Felid alphaherpesvirus 1, CRFK, 48 h
# [10] = Cytotoxicity against human HeLa cells assessed as minimum concentration required to cause microscopically detectable alteration after 2 days; assay type: cell-based; conditions: read-out: Activity
# [11] = tested on: Vesicular stomatitis virus; assay: Antiviral activity against Vesicular stomatitis virus infected in human HeLa cells assessed as protection against virus-induced cytopathogenicity after 2 days; assay type: functional, organism-based; conditions: 48 h
# Coxsackievirus B4 [12] = assay: Antiviral activity against Coxsackie virus B4 infected in human HeLa cells assessed as protection against virus-induced cytopathogenicity after 2 days; assay type: functional, organism-based; conditions: Enterovirus B, 48 h
# [13] = tested on: Respiratory syncytial virus; assay: Antiviral activity against Respiratory syncytial virus infected in human HeLa cells assessed as protection against virus-induced cytopathogenicity after 2 days; assay type: functional, organism-based; conditions: 48 h
# Influenza A virus [14] = assay: Antiviral activity against influenza A virus H1N1 infected in MDCK cells assessed as protection against virus-induced cytopathogenicity at 100 ug/ml after 2 days; assay type: functional, organism-based
# How it was run: (§1)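 Infected MDCK cells were treated. […] N.A. means not active at the highest concentration tested or at a subtoxic concentration.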
# Influenza A virus [15] = assay: Antiviral activity against Influenza A virus H3N2 infected in MDCK cells assessed as protection against virus-induced cytopathogenicity at 100 ug/ml after 2 days; assay type: functional, organism-based; how it was run: as §1
# Influenza B virus [16] = assay: Antiviral activity against influenza B virus infected in MDCK cells assessed as protection against virus-induced cytopathogenicity at 100 ug/ml after 2 days; assay type: functional, organism-based; how it was run: as §1
# MDCK = assay: Cytotoxicity against MDCK cells by MTS assay; assay type: cell-based, Canis lupus familiaris; conditions: dog, mdck
# How it was run: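 In Madin Darby canine kidney cells, the 50% cytotoxic concentration was derived from cell viability measured by the colorimetric formazan-based MTS assay.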
# [17] = Cytotoxicity against MDCK cells assessed as minimum concentration required to cause microscopically detectable alteration after 2 days; assay type: cell-based, Canis lupus familiaris; conditions: dog, read-out: Activity
# Influenza A virus [18] = assay: Antiviral activity against influenza A virus H1N1 infected in MDCK cells assessed as cell viability at 100 ug/ml after 2 days by MTS assay; assay type: functional, organism-based
# Influenza A virus [19] = assay: Antiviral activity against Influenza A virus H3N2 infected in MDCK cells assessed as cell viability at 100 ug/ml after 2 days by MTS assay; assay type: functional, organism-based
# Influenza B virus [20] = assay: Antiviral activity against influenza B virus infected in MDCK cells assessed as cell viability at 100 ug/ml after 2 days by MTS assay; assay type: functional, organism-based
Compound,MCC at 48 h [1] [µg/mL],EC50 (Human alphaherpesvirus 1 [2]) [mg/L],EC50 (Human alphaherpesvirus 2) [mg/L],EC50 [3] [mg/L],EC50 (Human alphaherpesvirus 1 [4]) [mg/L],MCC at 48 h [5] [µg/mL],EC50 (Human respirovirus 3) [mg/L],EC50 [6] [mg/L],EC50 (Sindbis virus) [mg/L],EC50 (Coxsackievirus B4 [7]) [mg/L],EC50 (Punta Toro virus) [mg/L],CC50 [8] [mg/L],EC50 [9] [mg/L],EC50 (Felid alphaherpesvirus 1) [mg/L],MCC at 48 h [10] [µg/mL],EC50 [11] [mg/L],EC50 (Coxsackievirus B4 [12]) [mg/L],EC50 [13] [mg/L],EC50 (Influenza A virus [14]),MCC at 48 h [17] [µg/mL],further results
O=c1c2ccccc2nc(-c2ccccc2)n1/N=C/c1ccc(Cl)cc1,100,> 20,> 20,> 20,> 20,20,> 4,> 4,> 4,> 4,> 4,42.2,> 20,> 20,20,> 4,> 4,> 4,Not Active,20,EC50 (Influenza A virus [15]): Not Active; EC50 (Influenza B virus [16]): Not Active; CC50 (MDCK): 76.4 mg/L; EC50 (Influenza A virus [18]): Not Active; EC50 (Influenza A virus [19]): Not Active; EC50 (Influenza B virus [20]): Not Active
COc1ccc(/C=N/n2c(-c3ccccc3)nc3ccccc3c2=O)cc1O,100,> 20,> 20,> 20,> 20,100,> 20,> 20,> 20,> 20,> 20,42.7,> 20,> 20,20,> 4,> 4,> 4,Not Active,20,EC50 (Influenza A virus [15]): Not Active; EC50 (Influenza B virus [16]): Not Active; CC50 (MDCK): 47.4 mg/L; EC50 (Influenza A virus [18]): Not Active; EC50 (Influenza A virus [19]): Not Active; EC50 (Influenza B virus [20]): Not Active
C/C(=N\n1c(-c2ccccc2)nc2ccccc2c1=O)c1ccc(O)cc1,> 100,> 100,> 100,> 100,> 100,100,> 100,> 100,> 100,> 100,> 100,> 100,> 100,> 100,> 100,> 100,> 100,> 100,Not Active,> 100,EC50 (Influenza A virus [15]): Not Active; EC50 (Influenza B virus [16]): Not Active; CC50 (MDCK): > 100 mg/L; EC50 (Influenza A virus [18]): Not Active; EC50 (Influenza A virus [19]): Not Active; EC50 (Influenza B virus [20]): Not Active
NC(=O)c1ncn([C@@H]2O[C@H](CO)[C@@H](O)[C@H]2O)n1 [RIBAVIRIN],> 250,> 250,> 250,–,> 250,> 250,–,> 250,> 250,> 250,–,–,–,–,> 250,22,–,22,–,> 100,–
Nc1ccn(C[C@@H](CO)OCP(=O)(O)O)c(=O)n1.O.O [CIDOFOVIR],> 250,–,–,> 250,–,–,–,–,–,–,–,–,–,–,–,–,–,–,–,–,–
O=c1c2ccccc2nc(-c2ccccc2)n1/N=C/c1ccc(O)cc1,100,> 20,> 20,> 20,> 20,100,> 20,> 20,> 20,> 20,> 20,59.5,> 20,> 20,100,> 20,> 20,> 20,Not Active,20,EC50 (Influenza A virus [15]): Not Active; EC50 (Influenza B virus [16]): Not Active; CC50 (MDCK): 10.2 mg/L; EC50 (Influenza A virus [18]): Not Active; EC50 (Influenza A virus [19]): Not Active; EC50 (Influenza B virus [20]): Not Active
COc1ccccc1/C=N/n1c(-c2ccccc2)nc2ccccc2c1=O,100,> 20,> 20,> 20,> 20,100,> 20,> 20,> 20,> 20,> 20,14.4,> 4,> 4,20,> 4,> 4,> 4,Not Active,20,EC50 (Influenza A virus [15]): Not Active; EC50 (Influenza B virus [16]): Not Active; CC50 (MDCK): 12.4 mg/L; EC50 (Influenza A virus [18]): Not Active; EC50 (Influenza A virus [19]): Not Active; EC50 (Influenza B virus [20]): Not Active
